# Test results: ChEMBL document CHEMBL1153386, “Allopregnanolone (3alpha-hydroxy-5alpha-pregnan-20-one) derivatives with a polar chain in position 16alpha: synthesis and activity” (J Med Chem, 2009)
# Experiments:
# [1] = Displacement of [35S]TBPS from Wistar rat brain GABAA receptor
# Method in brief: (§1)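 Whole-brain membranes from adult male Wistar rats, resuspended in 20 mM KH2PO4/200 mM KCl, pH 7.4. Incubated 60 min at 37 °C with 2 nM [35S]TBPS, 1 µM GABA and steroid at 1 nM–10 µM. Nonspecific binding defined with 200 µM picrotoxinin. Binding expressed as % of DMSO control samples.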
# [2] = species: Rattus norvegicus; assay: Displacement of [35S]TBPS from Wistar rat brain GABAA receptor relative to control; method in brief: as §1
# [3] = species: Rattus norvegicus; assay: Displacement of [35S]TBPS from Wistar rat brain GABAA receptor at 100 nM relative to control; method in brief: as §1
Structure (SMILES),IC50 [1],Imax [2],inhibition [3]
CC(=O)[C@H]1[C@H](CCOC(N)=O)C[C@H]2[C@@H]3CC[C@H]4C[C@H](OC(N)=O)CC[C@]4(C)[C@H]3CC[C@@]21C,300 nM,59%,–
CC(=O)[C@H]1[C@H](OCCOCCO)C[C@H]2[C@@H]3CC[C@H]4C[C@H](O)CC[C@]4(C)[C@H]3CC[C@@]21C,–,–,< 15%
CC(=O)[C@H]1CC[C@H]2[C@@H]3CC[C@H]4C[C@H](O)CC[C@]4(C)[C@H]3CC[C@]12C [BREXANOLONE],80 nM,79%,–
CC(=O)[C@H]1[C@H](C(COC(N)=O)COC(N)=O)C[C@H]2[C@@H]3CC[C@H]4C[C@H](O)CC[C@]4(C)[C@H]3CC[C@@]21C,86 nM,26%,–
NC(=O)OCC(COC(N)=O)c1ccccc1 [FELBAMATE],95 nM,18%,–
CC(=O)[C@H]1[C@H](CC#N)C[C@H]2[C@@H]3CC[C@H]4C[C@H](O)CC[C@]4(C)[C@H]3CC[C@@]21C,–,–,< 15%
CC(=O)[C@H]1[C@H](CC(N)=O)C[C@H]2[C@@H]3CC[C@H]4C[C@H](O)CC[C@]4(C)[C@H]3CC[C@@]21C,–,–,< 15%
CC(=O)[C@H]1[C@H](C(CO)CO)C[C@H]2[C@@H]3CC[C@H]4C[C@H](O)CC[C@]4(C)[C@H]3CC[C@@]21C,–,–,< 15%
CC(=O)[C@H]1[C@H](CC(=O)O)C[C@H]2[C@@H]3CC[C@H]4C[C@H](O)CC[C@]4(C)[C@H]3CC[C@@]21C,40 nM,19%,–
CC(=O)[C@H]1[C@H](OCCO)C[C@H]2[C@@H]3CC[C@H]4C[C@H](O)CC[C@]4(C)[C@H]3CC[C@@]21C,–,–,< 15%
CC(=O)[C@H]1[C@H](OCC(O)CO)C[C@H]2[C@@H]3CC[C@H]4C[C@H](O)CC[C@]4(C)[C@H]3CC[C@@]21C (stereo partly drawn),–,–,< 15%
CC(=O)[C@H]1[C@H](CCOC(N)=O)C[C@H]2[C@@H]3CC[C@H]4C[C@H](O)CC[C@]4(C)[C@H]3CC[C@@]21C,750 nM,61%,–
